Screening data as filed in PubChem BioAssay.
Shown are actives, neighbours in structure and some others; about 2.3% of the full set was active somewhere.
SKN-1 block – inhibitors of C. elegans SKN-1. C. elegans VP596 Pgst-4::GFP/RFP ratio, acrylamide-induced, 24 h. inhibition, % at 21.8 µM. 0.49% of 360,000 active;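 active = interference check ratio from 0.5 to 1.5 plus GFP to RFP signal ratio inhibition reaching or exceeding a fixed threshold, cut at about 30% in these data, passing the limit was not always enough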
MT1-MMP act inh – MT1-MMP (human) activation inhibition; HT1080 RFP-PRO-GFP cells, GFP/RFP ratio fluorescence, overnight; percent of plate control window, DMSO zero; GFP/RFP ratio change, % at 20 µM; P50281; 0.061% of 360,000 active;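 active = GFP/RFP ratio change of at least 30% with cell ATP level not reduced by more than half and red fluorescence within 50% of control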
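Assay system: HT1080 RFP-PRO-GFP cells. Benchmarks: DMSO vehicle wells and RFP-L50D-GFP reporter cell wells. Times: overnight cell settling, then overnight compound exposure, 37 °C, 5% CO2. Compound: 20 µM single dose, 1% DMSO. Read-out basis: GFP/RFP fluorescence ratio.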
DNMT1 inh – blocks human DNA methyltransferase DNMT1; DNMT1 molecular beacon, Hinp1I cleavage, fluorescence; inhibition (reported as % activation of signal), % at 10 µM; 0.83% of 360,000 active; in the data active = inhibition above about 50%
Rpn11 block – Rpn11 (human) deubiquitinase inhibition; O00487; human 26S proteasome, Ub4-pepOG fluorescence polarization; 20S core pre-blocked with epoxomicin; inhibition, % at 20 µM; 0.59% of 360,000 active; AID 588493;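 active = inhibition at 20 µM, scaled to each plate's controls, above about 33%, limit read from the data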
CSN deneddyl inh – inhibitors of human CSN-mediated cullin deneddylation; Q92905; Purified CSN, SCF-Nedd8-OG deneddylation, fluorescence polarization; inhibition, % at 12.5 µM; 0.38% of 360,000 active; AID 651999;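 active = pattern-corrected inhibition above about 35%, with an unprinted fluorescence ratio check between 0.5 and 1.5, limit read from the data, passing the limit was not always enough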;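 also: 0% = enzyme with substrate and 100% = substrate without enzyme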
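Material: human Csn5 produced in HEK293T cells; Input: enzyme 0.24 nM; Reagent: SCFSkp2-Nedd8OG substrate at 10 nM final; Dosing: 12.5 µM compound; Incubation: 90 min reaction at room temperature; Detection: fluorescence polarization of the substrate; Evaluation: % inhibition of substrate cleavage by Csn5; Control set: substrate-only high control, full reaction low control.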
SUMO1 PPI mod – alters human SUMO1 binding to SIM partners | P63165 | SUMO1 binding to a labelled peptide, TR-FRET, 1 h | inhibition, % at 20 µM | 0.33% of 360,000 active; in the data active = inhibition above about 37%
Beacon interf DR – beacon fluorescence artifact, dose response counter-screen; AID 602382; molecular beacon fluorescence, spectral interference counter-screen; IC50, µM; 200 tested, under 10 active; shares compounds with DNMT1 inh; call rule not given here
DNMT1 confirm – confirmation of human DNMT1 inhibitors; shares compounds with DNMT1 inh; DNMT1 molecular beacon HinP1I cleavage, fluorescence; inhibition, % at 10 µM; 8% of 2,300 active;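 active = average inhibition of at least 30% in the single-concentration confirmation test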
Beacon interf – counter-screen for DNMT1 inhibitors: spectral interference | AID 602387 | 1% of 2,300 active | activation (fluorescence interference), % at 10 µM | shares compounds with DNMT1 inh | DNMT1 molecular beacon spectral interference counterscreen, fluorescence 485/520;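 active = activation of at least 30% at 10 µM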;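 also: DNMT1 catalytic domain with a HinP1I cleavage step and a FAM/dabcyl DNA beacon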
Rpn11 confirm – confirmation of human proteasome Rpn11 inhibitors. inhibition, % at 20 µM. purified human 26S proteasome, Ub4-pepOG fluorescence polarization; proteasome pretreated with epoxomicin. 29% of 1,900 active. shares compounds with Rpn11 block
MMP-2 inh – MMP-2 (human) inhibition counter-screen; shares compounds with Rpn11 block; recombinant MMP-2, FRET peptide cleavage fluorescence; inhibition, % at 20 µM; 4% of 1,900 active;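 also: human MMP-2 activated beforehand with APMA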
Thrombin FP – counter-screen for RPN11 inhibitors: inhibition of bovine thrombin; shares compounds with Rpn11 block; bovine thrombin cleavage of Ub4-pepOG, fluorescence polarization; inhibition, % at 20 µM; 13% of 1,900 active; AID 602333;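 active = mean inhibition at least 40% at 20 µM, or signal 3 deviations below plate average, so some actives read negative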;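 also: plate controls were thrombin with DMSO for no effect and buffer wells lacking thrombin for full effect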
Target sequence (P00735 whole entry, looked up): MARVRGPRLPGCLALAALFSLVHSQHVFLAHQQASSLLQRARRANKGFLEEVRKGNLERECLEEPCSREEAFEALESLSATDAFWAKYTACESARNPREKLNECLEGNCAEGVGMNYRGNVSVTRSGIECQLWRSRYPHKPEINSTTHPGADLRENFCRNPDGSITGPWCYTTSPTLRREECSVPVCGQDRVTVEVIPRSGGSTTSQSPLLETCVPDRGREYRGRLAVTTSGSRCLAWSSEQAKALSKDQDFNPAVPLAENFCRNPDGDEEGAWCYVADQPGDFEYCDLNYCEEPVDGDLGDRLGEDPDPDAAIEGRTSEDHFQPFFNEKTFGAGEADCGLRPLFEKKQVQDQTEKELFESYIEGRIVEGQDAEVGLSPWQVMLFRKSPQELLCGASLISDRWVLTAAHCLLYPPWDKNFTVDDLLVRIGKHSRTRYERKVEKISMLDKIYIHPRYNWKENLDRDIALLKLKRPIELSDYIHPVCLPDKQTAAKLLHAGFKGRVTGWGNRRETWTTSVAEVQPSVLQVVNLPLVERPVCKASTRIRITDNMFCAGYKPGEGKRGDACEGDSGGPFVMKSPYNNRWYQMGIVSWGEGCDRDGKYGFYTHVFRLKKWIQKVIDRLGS
Numbers without * were called inactive; · = no result shown; + = active, no number. Rule as the data show it, unless noted: active = inhibition above about 40%; inactive = the rest.

SMILES | SKN-1 block | MT1-MMP act inh | DNMT1 inh | Rpn11 block | CSN deneddyl inh | SUMO1 PPI mod | DNMT1 confirm | Beacon interf | Rpn11 confirm | MMP-2 inh | Thrombin FP | others
CC(C)Cn1c(N)c(C(=O)COC(=O)c2cc(-c3ccco3)nc3ccccc23)c(=O)n(C)c1=O | -19.5 | -17.1 | 81.2* | 40.8* | 31.6 | 5.5 | 9.8 | 6.0 | 4.2 | -37.1 | 10.2
O=C(/C=C/c1ccc(Br)cc1)c1ccc(NC(=O)c2ccco2)cc1 | 7.6 | 2.4 | 87.7* | 55.3* | 24.4 | 2.1 | 0.9 | -4.8 | 3.2 | -20.5 | 1.4
Cc1ccc2nc(NC(=O)c3ccc(-c4nc5ccccc5s4)s3)sc2c1 | 0.5 | 0.5 | 78.2* | 151.5* | 51.9* | 44.3* | 1.4 | -6.7 | -3.2 | -34.5 | -14.2
COC(=O)C[C@H]1C=C[C@H](NS(=O)(=O)c2cn(C)cn2)[C@@H](CO)O1 | -6.3 | -1.0 | · | · | 0.0 | 5.6 | · | · | · | · | ·
CSc1ccc(NC(=O)CSc2nc3[nH]c(=O)cc(O)c3s2)cc1 | 8.8 | -1.9 | 51.5* | 40.0* | 8.4 | 12.2 | 1.7 | -1.7 | 41.8* | 31.5 | 17.6
Cc1nnc(-c2ccco2)c2cn(-c3cccc(Br)c3)nc12 | 15.0 | -0.6 | 91.4* | 45.9* | 51.0 | 5.9 | 3.0 | -3.2 | 22.0 | 21.9 | -3.8
CCOc1ccc(C(=O)CSc2nnc3ccccn23)cc1 | 2.8 | -1.3 | -2.1 | -0.3 | 0.7 | -2.3 | · | · | · | · | ·
O=c1c2c(nc3cc(-c4ccccc4Cl)[nH]n13)CCS2 | 11.5 | -11.8 | 77.0* | 56.3* | 80.9* | 12.2 | 1.2 | 2.2 | 12.3 | 0.3 | 9.8
Cc1ccc(C2C(/C=C3/SC(=S)NC3=O)=C(c3cccs3)Oc3ccccc32)cc1 (stereo not drawn) | 14.3 | -20.1 | 83.1* | 48.7* | 4.4 | 1.2 | 71.6* | -13.4 | 45.4* | 41.2* | 15.8 | Beacon interf DR=>99
C[C@H](NC(=O)c1ncn2c1c(=O)[nH]c1ccc(Br)cc12)c1ccccc1 | -4.4 | -10.6 | 89.5* | + | 34.3 | -26.4 | 1.9 | -2.3 | 5.2 | -1.6 | -8.5
O=C(O)c1ccc(N2C(=O)c3cccc4c(C(=O)O)ccc(c34)C2=O)cc1 | 21.9 | -0.9 | 90.6* | -1.7 | 28.6 | 4.2 | 14.9 | -2.9 | · | · | ·
CCCCCCCCN1[C@@H](CC(=O)OC)c2cc(F)ccc2S1(=O)=O | 3.8 | 3.7 | 81.7* | 56.3* | 1.4 | 5.5 | 3.5 | 5.2 | 10.3 | -8.6 | 5.3
COc1ccc2nc(N3C(=O)/C(=C/c4ccc(Cl)cc4)NC3=S)sc2c1 | 24.4 | -42.6 | 99.8* | 77.4* | 17.6 | 28.7 | 1.1 | -3.7 | 56.0* | -22.4 | 24.6
Cc1nnc(-c2ccccc2)o1 | -13.3 | -5.4 | -5.1 | -3.3 | 4.4 | -0.2 | · | · | · | · | ·
CC1(C)Oc2cc(N)c([N+](=O)[O-])cc2O1 | 5.7 | 11.4 | -0.9 | -3.0 | -0.5 | -36.2 | · | · | · | · | ·
Nc1nc2ccccc2cc1C(=O)NCc1ccc(-c2ccccc2)cc1 | -6.6 | 12.7 | · | · | 1.7 | 2.8 | · | · | · | · | ·
